ChEMBL document CHEMBL3525931, “Stereoselective interaction of pantoprazole with ABCG2. II. In vitro flux analysis” (Drug Metab Dispos, 2012)

Key:
[1] = biological target: T1, ABCG2 (Homo sapiens, UniProt Q9UNQ0); assay: Asymmetry efflux ratio in MDCK2 cells expressing human ABCG2 assessed as ABCG2-mediated drug transport ratio at 50 uM after 0.5 to 1 hrs by HPLC method; format: ADME, cell-based
T1 sequence (Q9UNQ0 whole entry): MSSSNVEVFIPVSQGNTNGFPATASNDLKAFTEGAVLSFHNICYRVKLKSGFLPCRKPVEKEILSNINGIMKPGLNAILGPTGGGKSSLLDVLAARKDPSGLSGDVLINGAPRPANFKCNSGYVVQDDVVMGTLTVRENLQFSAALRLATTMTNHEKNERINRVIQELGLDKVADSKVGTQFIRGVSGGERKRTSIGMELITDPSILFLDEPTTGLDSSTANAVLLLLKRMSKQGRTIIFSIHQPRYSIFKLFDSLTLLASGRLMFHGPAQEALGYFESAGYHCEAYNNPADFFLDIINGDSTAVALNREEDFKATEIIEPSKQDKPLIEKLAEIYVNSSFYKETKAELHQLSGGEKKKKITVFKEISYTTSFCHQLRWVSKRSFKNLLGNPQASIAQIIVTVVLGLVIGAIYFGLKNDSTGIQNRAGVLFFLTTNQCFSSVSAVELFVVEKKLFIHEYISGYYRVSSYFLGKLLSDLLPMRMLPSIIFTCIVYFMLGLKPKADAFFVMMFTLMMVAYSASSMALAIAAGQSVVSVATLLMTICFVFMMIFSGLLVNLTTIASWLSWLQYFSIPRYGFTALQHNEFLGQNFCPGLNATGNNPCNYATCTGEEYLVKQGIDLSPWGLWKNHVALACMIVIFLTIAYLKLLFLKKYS
Procedure, shortened: (§1)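 Mock (empty pcDNA3.1) or rat Abcg2/human ABCG2-transfected MDCKII, G418-selected, seeded on 3.0-μm Transwell filters at 1.0×10^6 cells/well, grown 4 days to TEER >200 Ω·cm². Single isomer loaded apical or basolateral in serum-free Opti-MEM I with 0.2 μCi/ml [3H]mannitol, 37°C 5% CO2. Receiver sampled at 0.5 and 1 h. Quantified by HPLC-UV 290 nm. Permeability = initial rate/(area × donor concentration). Efflux ratio = B→A rate / A→B rate. n = 3, mean ± S.D.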

[2] = Asymmetry efflux ratio in MDCK2 cells assessed as drug transport ratio at 200 uM after 0.5 to 1 hrs by HPLC method; format: ADME, cell-based, Canis lupus familiaris, MDCK-II; details: dog, MDCK; procedure, shortened: as §1
[3] = Asymmetry efflux ratio in MDCK2 cells assessed as drug transport ratio at 3 to 200 uM after 0.5 to 1 hrs by HPLC method; format: ADME, cell-based, Canis lupus familiaris, MDCK-II; details: dog, MDCK; procedure, shortened: as §1

| efflux ratio at 50 µM [1] | efflux ratio at 200 µM [2] | efflux ratio at up to 200 µM [3] | SMILES |
| --- | --- | --- | --- |
| 1.44 | 0.99 | 1.04 | COc1ccnc(C[S@+]([O-])c2nc3cc(OC(F)F)ccc3[nH]2)c1OC |
| 2.45 | 0.98 | 1.04 | COc1ccnc(C[S@@+]([O-])c2nc3cc(OC(F)F)ccc3[nH]2)c1OC |
